# SIAE primary = human SIAE inhibitors, primary screen, biochemical, fluorescence polarization, FP-Rh probe, 1536-well HTS | Sialate O-acetylesterase (Homo sapiens), Q9HAT2 | SIAE FP-Rh probe binding | inhibition, % at 9.66 µM | 370,000 tested, 0.69% active | AID 1053197, 2014;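 active means inhibition above a cutoff: mean of compounds within the control limits plus 3 SD of those, cut at about 17% in these data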;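 further: 0% = plate median of compound wells and 100% = probe without SIAE protein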
# HTRA1 inhibitor = HTRA1 serine protease inhibitors, primary screen, biochemical, fluorescence polarization, HTS; 340,000 tested, 0.5% active; Q92743; recombinant HTRA1, FP-rhodamine activity-based probe; inhibition, % at 5.96 µM; in the data active means inhibition above about 36%;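 further: 0% = enzyme with DMSO and 100% = wells lacking enzyme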
# pPAFAH inh = pPAFAH enzyme inhibitors, primary screen, biochemical, fluorescence polarization, human; inhibition, % at 3.39 µM; 330,000 tested, 1.5% active; Platelet-activating factor acetylhydrolase (Homo sapiens), Q13093; recombinant pPAFAH, FP-rhodamine probe fluorescence polarization;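 active means inhibition above the mean inhibition across the screen plus 3 SD, cut at about 25% in these data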;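 further: inhibitors block binding of the rhodamine activity-based probe so polarization drops; 0% = enzyme with DMSO and 100% = wells lacking pPAFAH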
# Target sequence (Q13093 whole entry, looked up): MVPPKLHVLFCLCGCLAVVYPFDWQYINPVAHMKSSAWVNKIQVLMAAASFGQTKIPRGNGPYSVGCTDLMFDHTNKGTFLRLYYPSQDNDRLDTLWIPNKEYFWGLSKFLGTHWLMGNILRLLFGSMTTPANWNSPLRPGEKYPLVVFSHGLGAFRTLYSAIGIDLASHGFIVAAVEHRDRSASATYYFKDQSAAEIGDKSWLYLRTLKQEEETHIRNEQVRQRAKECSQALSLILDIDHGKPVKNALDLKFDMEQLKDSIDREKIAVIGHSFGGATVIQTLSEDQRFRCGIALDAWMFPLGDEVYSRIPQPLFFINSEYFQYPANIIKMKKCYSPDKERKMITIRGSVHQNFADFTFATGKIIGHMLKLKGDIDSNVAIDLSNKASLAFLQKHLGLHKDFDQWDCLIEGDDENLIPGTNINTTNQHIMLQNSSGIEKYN
# ABHD4 inh = ABHD4 inhibitors, primary screen, biochemical, fluorescence polarization, mouse; 370,000 tested, 0.54% active; purified mABHD4, FP-Rh probe fluorescence polarization; AID 720543, 2013; inhibition, % at 8.92 µM; (Lyso)-N-acylphosphatidylethanolamine lipase (Mus musculus), Q8VD66;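 active means inhibition exceeding the mean over every tested compound plus 3 SD, cut at about 30% in these data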;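 further: 0% = plate median of compound wells and 100% = S159A mutant with DMSO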
#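 Test system: mABHD4 protein | Buffer or medium: HEPES pH 7.0 buffer, 150 mM NaCl, 0.01% Pluronic F-127 | Probe or stimulus: FP-Rh fluorescent activity-based probe, added after compound pre-incubation | Timing: Pre-incubation 45 min, probe exposure 60 min, at 25 °C | Technique: Fluorescence polarization, excitation 525 nm, emission 598 nm, BODIPY TMR filters | Repeats: Single well per compound (singlicate)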
# TCR CD3 inh = inhibitors of human TCR-CD3 interaction, primary screen, biochemical, fluorescence, TAMRA-labeled TCR probe | T-cell receptor (TCR) | AID 651800, 2012 | inhibition, % at 9.4 µM | 360,000 tested, 0.37% active; in the data active means inhibition above about 19%;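 further: recombinant mutant TCR 2C K166C tagged with TAMRA read by polarization; 0% = receptor in buffer alone and 100% = receptor with positive control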
# HTRA1 conf = HTRA1 protease inhibitors, retest, confirmation, biochemical, fluorescence polarization | shares compounds with HTRA1 inhibitor | inhibition, % at 5.96 µM | 1,600 tested, 66% active | recombinant HTRA1, FP-rhodamine activity-based probe;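 active means mean inhibition over three repeats above a set limit taken from the earlier primary screen, cut at about 37% in these data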;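 further: 0% = HTRA1 with DMSO and 100% = wells lacking HTRA1; inhibitors block probe binding so polarization drops and inhibition rises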
# Starred values were filed as active, the others as inactive; . = not tested or not shown. Sampled rows, rich in hits. Any-hit rate of the full collection: about 2.3%.
SMILES,SIAE primary,HTRA1 inhibitor,pPAFAH inh,ABHD4 inh,TCR CD3 inh,HTRA1 conf
Cc1ccc(NC2=Nc3ccccc3N3C2=Nc2c(c(C)nn2-c2ccccc2)C3c2ccc(O)c(O)c2)cc1 (stereo not drawn),-35.6,37.0*,.,-23.4,-0.4,54.8*
COc1ccccc1NC(=S)NCc1ccc2c(c1)cc(C)n2C,4.1,37.9*,5.7,2.2,-0.9,-6.4
c1ccc(CN2CCC(=NNc3nc4ccccc4[nH]3)CC2)cc1,5.8,36.6*,-2.6,26.0,0.4,15.4
COC(=O)[C@]12C[C@H](CC(=O)NCC3CCCCC3)C(=O)N(CCC3=CCCCC3)C1=C[C@H](C1CCCC1)O[C@@H]2C,-4.7,.,.,2.5,.,.
CCc1cccc(CC)c1NC(=S)NCCc1c(C)[nH]c2ccccc12,5.1,-5.6,8.9,3.8,-3.9,.
NC[C@@H]1O[C@H](C23CC4CC(CC(C4)C2)C3)Cc2c1ccc(O)c2O,-2.7,60.3*,13.9,20.9,-1.5,73.2*
Cc1ccc(-c2cc3nc(-c4ccco4)cc(N4CCN(Cc5ccoc5)CC4)n3n2)cc1,-12.8,.,.,-20.0,.,.
Cc1cccc[n+]1C1C(c2ccccc2)C(C#N)=C(C(=C=[N-])C#N)NC1(O)C1CC1 (stereo not drawn),.,67.4*,28.8*,.,.,48.9*
C=CCN1C(=O)C(Cc2ccc(Br)cc2)S/C1=N\N=C\c1ccco1 (stereo not drawn),0.7,-9.6,-1.2,-4.7,-3.2,.
Cc1ccc(Nc2nc(-c3sc(N)nc3C)cs2)cc1,6.4,49.9*,.,15.8,-1.6,30.7
CCc1cc(C(=O)Nc2nc(-c3ccccn3)cs2)sc1C,-11.8,36.9*,8.9,-3.5,1.6,20.4
CN1/C(=C/C=C/c2n(C)c3cc([N+](=O)[O-])c([N+](=O)[O-])cc3[n+]2C)C(C)(C)c2ccccc21,6.3,42.1*,.,-1.3,-8.2,41.5*
Oc1ccccc1/C=N/NC(=S)NC1CC2CC1C1C=CCC21 (stereo not drawn),11.5,36.8*,14.3,6.6,3.8,13.9
CC(C)C(=O)OCC(=O)Nc1ccc(N=Nc2ccccc2)cc1,1.9,39.0*,1.0,1.1,-1.3,49.0*
O=C(CCC(=O)N(CC(=O)NC1CCCC1)c1ccc(F)cc1)Nc1nccs1,-3.2,-0.9,3.0,-5.7,1.9,.
O=C(OCCOc1ccccc1)c1cc(S(=O)(=O)N2CCOCC2)ccc1Cl,-2.3,-3.2,5.5,6.2,6.9,.
CCC(=O)NC(c1ccc(C)cc1)c1cc([N+](=O)[O-])c2cccnc2c1O (stereo not drawn),11.3,37.5*,32.1*,8.6,1.8,71.1*
CCn1c(/C=C/c2ccc(O)c(O)c2)nc2ccccc2c1=O,-7.1,58.5*,.,27.4,13.6,112.1*
O=C(CN1CCCC(O)C1)N1c2ccccc2Sc2ccc(C(F)(F)F)cc21 (stereo not drawn),1.8,-5.3,6.6,-6.0,-1.6,.
Cc1cccc2sc(NNC(=O)c3ccc(S(=O)(=O)N4CC(C)CC(C)C4)cc3)nc12 (stereo not drawn),6.8,59.9*,17.8,-2.4,0.6,40.7*
Cc1cc2ccccc2n1CCNC(=O)COc1ccccc1,-0.6,49.1*,11.4,10.5,5.7,2.7
Cc1cc2cc(CNC(=S)NCc3ccccc3)ccc2n1C,8.4,49.1*,5.8,14.2,-0.2,-16.4
O=C(c1cccc(Br)c1)N1CCCc2ccccc21,0.8,0.3,-3.3,-4.1,0.7,.
Cc1cc2nc(NCCCO)n(CC(=O)c3cc(C(C)(C)C)c(O)c(C(C)(C)C)c3)c2cc1C,9.3,-26.5,11.4,12.6,-0.6,.
Cc1nc(N)sc1-c1csc(Nc2ccc(Cl)cn2)n1,14.6,42.0*,16.0,20.1,-1.3,37.4*
COc1ccc2[nH]c3c(c2c1)CCN1C(=O)C(CC(=O)NC/C=C(\C)CCC=C(C)C)C[C@H](C(=O)N2CCCCC2)[C@@]31C (stereo partly drawn),.,12.1,4.7,.,.,.
COc1ccc(/C=N/NC(=O)c2cc(-c3ccccc3)nc3ccccc23)c(C(=O)O)c1OC,-11.0,-16.3,-2.8,-8.3,2.4,.
CCOc1cc(CNc2ccc(N3CCCC3)cc2)cc(Cl)c1OC,11.0,55.4*,23.0,27.7,-0.8,23.4

# From PubChem BioAssay
